From ChEMBL document CHEMBL1817556, “Substituted lactam and cyclic azahemiacetals modulate Pseudomonas aeruginosa quorum sensing” (Bioorg Med Chem, 2011)

Columns and labels:
[1] = target: 3-(3-hydroxydecanoyloxy)decanoate synthase (Pseudomonas aeruginosa (strain ATCC 15692 / PAO1 / 1C / PRS 101 / LMG12228)) (UniProt Q51559); assay: Modulation of Pseudomonas aeruginosa lacZ-fused rhlA expressed in Escherichia coli DH5alpha co-expressing Ptac-rhlR assessed as C4-AHL-induced effect at 0.23 mM after 4 hrs by beta-galactosidase assay relative to control
Outline: (§1)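 rhl reporter: E. coli DH5α carrying pECP61.5 (Ptac-rhlR, PrhlA-lacZ) was grown overnight in LB with ampicillin (100 μg/ml) only, then diluted to OD600 0.150. It was induced with 1 mM IPTG, and 2 μM C4-HSL plus compound or DMSO were added at OD600 1.0. Cultures were shaken 4 h at 37 °C. β-Galactosidase activity was read in Miller units as % of the solvent sample. Triplicates per biological replicate, at least two repeats; paired two-tailed t-test.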

[2] = target: 3-(3-hydroxydecanoyloxy)decanoate synthase (Pseudomonas aeruginosa (strain ATCC 15692 / PAO1 / 1C / PRS 101 / LMG12228)) (UniProt Q51559); assay: Modulation of Pseudomonas aeruginosa lacZ-fused rhlA expressed in Escherichia coli DH5alpha co-expressing Ptac-rhlR assessed as C4-AHL-induced effect at 0.46 mM after 4 hrs by beta-galactosidase assay relative to control; outline: as §1
[3] = target: T1, Acyl-homoserine-lactone synthase (Pseudomonas aeruginosa (strain ATCC 15692 / PAO1 / 1C / PRS 101 / LMG12228)) (UniProt P33883); assay: Modulation of Pseudomonas aeruginosa lacZ-fused lasI expressed in Escherichia coli DH5alpha co-expressing pBAD-lasR assessed as 3-oxo-C12-AHL-induced effect at 0.92 mM after 3 hrs by beta-galactosidase assay relative to control
T1 sequence (whole entry): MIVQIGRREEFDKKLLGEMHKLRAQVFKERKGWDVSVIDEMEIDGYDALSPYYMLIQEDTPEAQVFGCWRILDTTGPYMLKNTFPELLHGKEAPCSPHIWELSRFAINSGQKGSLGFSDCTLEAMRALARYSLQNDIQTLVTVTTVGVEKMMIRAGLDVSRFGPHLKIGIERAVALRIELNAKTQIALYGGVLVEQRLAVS
Outline: (§2)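 E. coli DH5α carrying pSC11 (PlasI-lacZ translational fusion) and pJN105L (PBAD-lasR) was grown overnight in LB with ampicillin (100 μg/ml) and gentamicin (15 μg/ml), then diluted to OD600 0.150. Arabinose (0.2% w/v), 3-oxo-C12-AHL (2 μM) and test compound or DMSO were added. Cultures were shaken 3 h at 37 °C. β-Galactosidase activity was read in Miller units and expressed as % of the solvent sample. Triplicates per biological replicate, repeated at least twice; paired two-tailed t-test.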

[4] = target: 3-(3-hydroxydecanoyloxy)decanoate synthase (Pseudomonas aeruginosa (strain ATCC 15692 / PAO1 / 1C / PRS 101 / LMG12228)) (UniProt Q51559); assay: Modulation of Pseudomonas aeruginosa lacZ-fused rhlA expressed in Escherichia coli DH5alpha co-expressing Ptac-rhlR assessed as C4-AHL-induced effect at 0.92 mM after 4 hrs by beta-galactosidase assay relative to control
Outline: (§3)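 E. coli DH5α carrying pECP61.5 (Ptac-rhlR, PrhlA-lacZ), grown overnight in LB with ampicillin 100 μg/ml and diluted to OD600 0.150. At OD600 1.0, 1 mM IPTG, 2 μM C4-HSL and compound or DMSO were added. Cultures were shaken 4 h at 37 °C, then β-galactosidase was read in Miller units. Activity is % of solvent sample, from triplicates per biological replicate, with at least two repeats.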

[5] = target: T1, Acyl-homoserine-lactone synthase (Pseudomonas aeruginosa (strain ATCC 15692 / PAO1 / 1C / PRS 101 / LMG12228)); assay: Modulation of Pseudomonas aeruginosa lacZ-fused lasI expressed in Escherichia coli DH5alpha co-expressing pBAD-lasR assessed as 3-oxo-C12-AHL-induced effect at 0.46 mM after 3 hrs by beta-galactosidase assay relative to control; outline: as §2
[6] = target: 3-(3-hydroxydecanoyloxy)decanoate synthase (Pseudomonas aeruginosa (strain ATCC 15692 / PAO1 / 1C / PRS 101 / LMG12228)) (UniProt Q51559); assay: Modulation of Pseudomonas aeruginosa lacZ-fused rhlA expressed in Escherichia coli DH5alpha co-expressing Ptac-rhlR assessed as C4-AHL-induced effect at 0.69 mM after 4 hrs by beta-galactosidase assay relative to control; outline: as §3
[7] = target: T1, Acyl-homoserine-lactone synthase (Pseudomonas aeruginosa (strain ATCC 15692 / PAO1 / 1C / PRS 101 / LMG12228)); assay: Modulation of Pseudomonas aeruginosa lacZ-fused lasI expressed in Escherichia coli DH5alpha co-expressing pBAD-lasR assessed as 3-oxo-C12-AHL-induced effect at 0.69 mM after 3 hrs by beta-galactosidase assay relative to control; outline: as §2
[8] = target: T1, Acyl-homoserine-lactone synthase (Pseudomonas aeruginosa (strain ATCC 15692 / PAO1 / 1C / PRS 101 / LMG12228)); assay: Modulation of Pseudomonas aeruginosa lacZ-fused lasI expressed in Escherichia coli DH5alpha co-expressing pBAD-lasR assessed as 3-oxo-C12-AHL-induced effect at 0.23 mM after 3 hrs by beta-galactosidase assay relative to control; outline: as §2
[9] = target: T1, Acyl-homoserine-lactone synthase (Pseudomonas aeruginosa (strain ATCC 15692 / PAO1 / 1C / PRS 101 / LMG12228)); assay: Modulation of Pseudomonas aeruginosa lacZ-fused lasI expressed in Escherichia coli DH5alpha co-expressing pBAD-lasR assessed as 3-oxo-C12-AHL-induced effect at 0.58 mM after 3 hrs by beta-galactosidase assay relative to control; outline: as §2
[10] = target: T1, Acyl-homoserine-lactone synthase (Pseudomonas aeruginosa (strain ATCC 15692 / PAO1 / 1C / PRS 101 / LMG12228)); assay: Modulation of Pseudomonas aeruginosa lacZ-fused lasI expressed in Escherichia coli DH5alpha co-expressing pBAD-lasR assessed as 3-oxo-C12-AHL-induced effect at 0.39 mM after 3 hrs by beta-galactosidase assay relative to control; outline: as §2
[11] = target: T1, Acyl-homoserine-lactone synthase (Pseudomonas aeruginosa (strain ATCC 15692 / PAO1 / 1C / PRS 101 / LMG12228)); assay: Modulation of Pseudomonas aeruginosa lacZ-fused lasI expressed in Escherichia coli DH5alpha co-expressing pBAD-lasR assessed as 3-oxo-C12-AHL-induced effect at 0.19 mM after 3 hrs by beta-galactosidase assay relative to control; outline: as §2
[12] = target: 3-(3-hydroxydecanoyloxy)decanoate synthase (Pseudomonas aeruginosa (strain ATCC 15692 / PAO1 / 1C / PRS 101 / LMG12228)) (UniProt Q51559); assay: Modulation of Pseudomonas aeruginosa lacZ-fused rhlA expressed in Escherichia coli DH5alpha co-expressing Ptac-rhlR assessed as C4-AHL-induced effect at 0.39 mM after 4 hrs by beta-galactosidase assay relative to control; outline: as §1
[13] = target: T1, Acyl-homoserine-lactone synthase (Pseudomonas aeruginosa (strain ATCC 15692 / PAO1 / 1C / PRS 101 / LMG12228)); assay: Modulation of Pseudomonas aeruginosa lacZ-fused lasI expressed in Escherichia coli DH5alpha co-expressing pBAD-lasR assessed as 3-oxo-C12-AHL-induced effect at 0.77 mM after 3 hrs by beta-galactosidase assay relative to control; outline: as §2
[14] = target: 3-(3-hydroxydecanoyloxy)decanoate synthase (Pseudomonas aeruginosa (strain ATCC 15692 / PAO1 / 1C / PRS 101 / LMG12228)) (UniProt Q51559); assay: Modulation of Pseudomonas aeruginosa lacZ-fused rhlA expressed in Escherichia coli DH5alpha co-expressing Ptac-rhlR assessed as C4-AHL-induced effect at 0.19 mM after 4 hrs by beta-galactosidase assay relative to control; outline: as §1
[15] = target: 3-(3-hydroxydecanoyloxy)decanoate synthase (Pseudomonas aeruginosa (strain ATCC 15692 / PAO1 / 1C / PRS 101 / LMG12228)) (UniProt Q51559); assay: Modulation of Pseudomonas aeruginosa lacZ-fused rhlA expressed in Escherichia coli DH5alpha co-expressing Ptac-rhlR assessed as C4-AHL-induced effect at 0.77 mM after 4 hrs by beta-galactosidase assay relative to control; outline: as §3
[16] = target: 3-(3-hydroxydecanoyloxy)decanoate synthase (Pseudomonas aeruginosa (strain ATCC 15692 / PAO1 / 1C / PRS 101 / LMG12228)) (UniProt Q51559); assay: Modulation of Pseudomonas aeruginosa lacZ-fused rhlA expressed in Escherichia coli DH5alpha co-expressing Ptac-rhlR assessed as C4-AHL-induced effect at 0.58 mM after 4 hrs by beta-galactosidase assay relative to control; outline: as §3
[17] = target: T1, Acyl-homoserine-lactone synthase (Pseudomonas aeruginosa (strain ATCC 15692 / PAO1 / 1C / PRS 101 / LMG12228)); assay: Modulation of Pseudomonas aeruginosa lacZ-fused lasI expressed in Escherichia coli DH5alpha co-expressing pBAD-lasR assessed as 3-oxo-C12-AHL-induced effect at 0.35 mM after 3 hrs by beta-galactosidase assay relative to control; outline: as §2
[18] = target: 3-(3-hydroxydecanoyloxy)decanoate synthase (Pseudomonas aeruginosa (strain ATCC 15692 / PAO1 / 1C / PRS 101 / LMG12228)) (UniProt Q51559); assay: Modulation of Pseudomonas aeruginosa lacZ-fused rhlA expressed in Escherichia coli DH5alpha co-expressing Ptac-rhlR assessed as C4-AHL-induced effect at 0.17 mM after 4 hrs by beta-galactosidase assay relative to control; outline: as §1
[19] = target: 3-(3-hydroxydecanoyloxy)decanoate synthase (Pseudomonas aeruginosa (strain ATCC 15692 / PAO1 / 1C / PRS 101 / LMG12228)) (UniProt Q51559); assay: Modulation of Pseudomonas aeruginosa lacZ-fused rhlA expressed in Escherichia coli DH5alpha co-expressing Ptac-rhlR assessed as C4-AHL-induced effect at 0.52 mM after 4 hrs by beta-galactosidase assay relative to control; outline: as §1
[20] = target: T1, Acyl-homoserine-lactone synthase (Pseudomonas aeruginosa (strain ATCC 15692 / PAO1 / 1C / PRS 101 / LMG12228)); assay: Modulation of Pseudomonas aeruginosa lacZ-fused lasI expressed in Escherichia coli DH5alpha co-expressing pBAD-lasR assessed as 3-oxo-C12-AHL-induced effect at 0.17 mM after 3 hrs by beta-galactosidase assay relative to control; outline: as §2
[21] = target: T1, Acyl-homoserine-lactone synthase (Pseudomonas aeruginosa (strain ATCC 15692 / PAO1 / 1C / PRS 101 / LMG12228)); assay: Modulation of Pseudomonas aeruginosa lacZ-fused lasI expressed in Escherichia coli DH5alpha co-expressing pBAD-lasR assessed as 3-oxo-C12-AHL-induced effect at 0.52 mM after 3 hrs by beta-galactosidase assay relative to control; outline: as §2
[22] = target: 3-(3-hydroxydecanoyloxy)decanoate synthase (Pseudomonas aeruginosa (strain ATCC 15692 / PAO1 / 1C / PRS 101 / LMG12228)) (UniProt Q51559); assay: Modulation of Pseudomonas aeruginosa lacZ-fused rhlA expressed in Escherichia coli DH5alpha co-expressing Ptac-rhlR assessed as C4-AHL-induced effect at 0.35 mM after 4 hrs by beta-galactosidase assay relative to control; outline: as §1
[23] = target: T1, Acyl-homoserine-lactone synthase (Pseudomonas aeruginosa (strain ATCC 15692 / PAO1 / 1C / PRS 101 / LMG12228)); assay: Modulation of Pseudomonas aeruginosa lacZ-fused lasI expressed in Escherichia coli DH5alpha co-expressing pBAD-lasR assessed as 3-oxo-C12-AHL-induced effect at 0.78 mM after 3 hrs by beta-galactosidase assay relative to control; outline: as §2
[24] = target: 3-(3-hydroxydecanoyloxy)decanoate synthase (Pseudomonas aeruginosa (strain ATCC 15692 / PAO1 / 1C / PRS 101 / LMG12228)) (UniProt Q51559); assay: Modulation of Pseudomonas aeruginosa lacZ-fused rhlA expressed in Escherichia coli DH5alpha co-expressing Ptac-rhlR assessed as C4-AHL-induced effect at 0.78 mM after 4 hrs by beta-galactosidase assay relative to control; outline: as §3

Activity [6] [%] | Activity [7] [%] | Activity [9] [%] | Activity [10] [%] | Activity [11] [%] | Activity [12] [%] | Activity [14] [%] | Activity [16] [%] | Compound | also measured
0 | 0 | – | – | – | – | – | – | CCCCCCSC[C@@H]1CCC(O)N1 (mixture of isomers) | Activity [1]: 26%; Activity [2]: 0.2%; Activity [3]: 0%; Activity [4]: 0%; Activity [5]: 0%; Activity [8]: 109%
– | – | 57 | 65 | 74 | 80 | 93 | 100 | CCCCCCCCCSC[C@@H]1CCC(O)N1 (mixture of isomers) | Activity [13]: 47%; Activity [15]: 99%
135 | 63 | – | – | – | – | – | – | CCCCCCCCCSC[C@H]1NC(=O)[C@H](O)[C@@H]1O | Activity [17]: 87%; Activity [18]: 106%; Activity [19]: 115%; Activity [20]: 93%; Activity [21]: 80%; Activity [22]: 117%
– | – | 18 | 26 | 72 | 115 | 95 | 108 | CCCCCCCCCSC[C@@H]1CCC(=O)N1 | Activity [23]: 6%; Activity [24]: 137%
